Screening results deposited in PubChem by several laboratories.
Compounds with a hit are over-represented: about 1.3% of the library has one in this group of screens.
CRFR2-BP ag: agonists of human CRF-binding protein/CRF-R2 receptor complex; HEK293 CRF-R2/CRF-BP, calcium dye fluorescence (FLIPR); percent of saturating CRF peptide response; activation, % at 13.2 µM; 0.46% of 350,000 active; AID 588473;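 active = activation of at least 50%, plus an integration ratio under a set limit after plate pattern correction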;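 note: plate controls were neutral control wells without compound for no effect and CRF at EC100 for full effect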
CRFBP-R2 block: CRF-BP/CRF-R2 complex antagonism; inhibition, % at 11.8 µM; HEK293 CRF-R2/CRF-BP, CRF-induced calcium fluorescence; 0.59% of 350,000 active;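 active = inhibition of the ligand-induced calcium signal above about 50% at the single tested concentration, limit read from the data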
Tn7 DDE FP: disrupts Tn7 cyclic peptide binding to fibrin D-Dimer-E complex | P02675 | FP displacement of FITC-Tn7 peptide from fibrin DD(E); 0% = median of compound wells per plate | inhibition, % at 8.3 µM | 0.13% of 370,000 active;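 active = inhibition above the mean of compounds falling within the control limits plus 3 SD of them, cut at about 14% in these data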;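 note: 0% = plate median of compound wells and 100% = 10 µM Aha-Tn7 peptide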
Target sequence (P02675 whole entry, looked up): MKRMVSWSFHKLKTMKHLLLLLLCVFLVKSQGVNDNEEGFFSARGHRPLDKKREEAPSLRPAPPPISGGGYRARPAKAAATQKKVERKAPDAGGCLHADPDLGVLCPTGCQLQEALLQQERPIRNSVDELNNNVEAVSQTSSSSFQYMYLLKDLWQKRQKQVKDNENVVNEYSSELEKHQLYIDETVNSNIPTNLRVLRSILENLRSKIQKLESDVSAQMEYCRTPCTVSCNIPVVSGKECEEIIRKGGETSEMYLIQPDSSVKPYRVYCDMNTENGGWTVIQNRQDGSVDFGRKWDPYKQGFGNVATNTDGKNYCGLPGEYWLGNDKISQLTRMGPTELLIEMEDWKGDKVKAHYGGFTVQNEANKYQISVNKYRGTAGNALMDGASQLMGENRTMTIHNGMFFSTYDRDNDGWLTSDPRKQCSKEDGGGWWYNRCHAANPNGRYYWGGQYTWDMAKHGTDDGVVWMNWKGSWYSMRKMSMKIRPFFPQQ
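Assay system: Human fibrin DD(E) protein | Medium: Tris buffer with calcium and detergent, pH 7.8 | Reagent: 0.1 µM fluorescent Tn7 | Compound dosing: Single point at 8.3 µM | Times: 10 min preincubation, 3 h with tracer, room temperature | Detection: Fluorescence polarization of the labelled Tn7 tracer | Controls: Aha-Tn7 high control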
DDE Tn6 FP inh: inhibitors of Tn6 peptide binding to human fibrin DD(E) | P02675 | Fibrin DD(E) TRITC-Tn6 fluorescence polarization displacement | 0.21% of 370,000 active | inhibition, % at 8.3 µM;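 active = inhibition above a per-campaign cutoff: mean of compounds within control limits plus 3 SD, cut at about 15% in these data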;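 note: 0% = median of all compound wells on the plate and 100% = blocking peptide control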
The depositor's hits bear a star; . = no result shown; + = active, no number.

SMILES | CRFR2-BP ag | CRFBP-R2 block | Tn7 DDE FP | DDE Tn6 FP inh
C=C(C)[C@@H]1CC2=C(OC)C(CC=C(C)C)(CC=C(C)C)C(=O)C(C(=O)c3ccccc3)=C2O1 | . | . | 1.2 | -6.9
COc1cccc2c1C(=O)c1c(O)c3c(c(O)c1C2=O)CC(O)(C(C)=O)CC3OC1CC(O)C(O)C(C)O1 (stereo not given) | 96.3* | -103.3 | 25.9* | +
COC(=O)C1=C(C)N(c2ccc(OC)cc2)C(C)=C(C(=O)OC)C1c1ccccc1 | -3.2 | 51.8* | 2.4 | 3.7
O=C(O)C1OC1(c1ccccc1Cl)c1ccccc1Cl (stereo not given) | -2.5 | 69.3* | 1.2 | 0.9
CN1CCN(/N=C/c2nc(-c3cccc([N+](=O)[O-])c3)n3ccccc23)CC1 | 94.5* | 5.4 | 2.8 | 2.5
NN=C1c2ccccc2C(=O)C1C(=O)C(c1ccccc1)c1ccccc1 (stereo not given) | 10.0 | -38.4 | -4.2 | 18.8*
COc1cccc(NC(=O)N2CC[C@@H]3[C@H]2c2cc(-c4cccc(C#N)c4)ccc2N(C)[C@@H]3CO)c1 | . | . | 1.8 | -1.6
Cc1ccc2oc(=O)c(/C=C(\O)c3ccccc3)nc2c1 | 70.6* | -25.4 | 2.1 | -5.4
COc1ccc(C2=NNC(c3ccco3)=Nc3ccc(F)cc32)cc1 | -2.2 | 53.7* | -0.8 | -5.4
CC(C)(C)OC(=O)NC(Cc1ccccc1)C(=O)N1CCC(C(=O)NCC(=O)Nc2ccc(F)cc2)CC1 (stereo not given) | 6.7 | 66.7* | 3.0 | 0.0
CC1CCC2(CC1)CCC2NCc1ccc(Cl)cc1 (stereo not given) | . | . | -1.7 | 3.7
Cc1ccc(-n2nnnc2CNC(=O)C2CC(=O)N(c3ccc(F)cc3)C2)cc1C (stereo not given) | 0.4 | -1.9 | -4.6 | -7.0
O=C(O)c1cccc(-c2ccc(/C=c3/sc4nc5ccccc5n4c3=O)o2)c1 | 68.8* | -54.8 | -0.5 | -1.5
CN1C(=O)C[C@@](C#N)(C(=O)NCc2ccccc2)[C@H]1c1ccccc1 | . | . | 8.5 | 12.0
Cc1ccc(C(=O)NC2CCCCN(C)C2=O)c(C)c1 (stereo not given) | . | . | 0.4 | 3.5
CC(C)CC(=NNC(=O)c1ccncc1)c1cc(Cl)ccc1O | 149.7* | -107.1 | -5.2 | 3.6
O=C(c1ccco1)N1N=C(c2cccs2)CC1c1ccccc1O (stereo not given) | -9.4 | 92.6* | 1.1 | -2.0
CCOC(=O)Cn1c(=O)oc2cc(S(=O)(=O)NCCC(C)C)ccc21 | 1.8 | -7.8 | 7.3 | -7.3
Cc1ccccc1C1CCC2(CCC(=O)N2CC[C@@H](O)c2ccccc2)CC1 (stereo not given in full) | . | . | -0.8 | 6.8
N#C/C(N=Nc1ccccc1O)=N\Nc1ccccc1O | 60.5* | 97.0* | -1.1 | -5.9
CC(=O)Oc1ccc2c(c1)Oc1cc(OC(C)=O)ccc1C21OC(=O)c2ccccc21 | 367.5* | -340.6 | . | .
CCOC(=O)CC[C@@]1(C(=O)OCC)C[C@@H](CC(=O)N2CCSCC2)C(=O)N2CCCC=C21 | . | . | 3.4 | -9.2
CN1CC(=O)N2[C@@H](C[C@]3(c4c[nH]c5ccccc45)c4ccccc4N(S(=O)(=O)c4ccccc4)[C@H]23)C1=O | . | . | -3.0 | -3.7
O=C1NC(=S)S/C1=C\c1cccc([N+](=O)[O-])c1 | 35.2 | 54.7* | -1.7 | 4.0
C[C@@H]1COc2cc(N3CCCC3)ccc2S(=O)(=O)N1C | . | . | 0.4 | 0.7
SMILES | CRFR2-BP ag | CRFBP-R2 block | Tn7 DDE FP | DDE Tn6 FP inh
CN(c1ccc(NC(=O)CCc2cn(Cc3ccc(Br)cc3)c3ccccc23)cc1)c1ccccn1 | . | . | -5.0 | -7.3
O=C(N/N=C/C1=C(N2CCOCC2)C(=C\c2ccccc2)/CC1)Nc1ccccc1 | 0.9 | -31.1 | -5.8 | 8.3
CSc1nc(NC(C)(C)C)nc(N2CCOCC2)n1 | 3.2 | -32.9 | -2.4 | -3.0
COC1=C/C(=C/c2c(N)n3c(nc2=O)sc2cc(S(C)(=O)=O)ccc23)C=CC1=O | 96.3* | -87.3 | -3.0 | -1.6
CC(C)OC(=O)c1c2c(n3ccccc13)C(=O)c1ccccc1C2=O | 181.6* | -165.2 | -2.3 | 4.7
COc1ncnc2c1NC1=C(S2)C(=NCCC(=O)O)CC(C)(C)C1 | 10.5 | -0.3 | 6.8 | 11.2
O=C(CCN1CCCCC1)c1ccc2c(c1)OCO2 | -2.3 | 50.8* | -0.9 | -0.1
C=CS(=O)(=O)N(Cc1ccc(C)cc1)[C@@H](CO)C(=O)OC | . | . | -0.2 | -6.7
CN1C2CCC1/C(=C/c1cccn1C)C(=O)/C2=C\c1cccn1C | 237.3* | -267.9 | 4.1 | 0.2
CCNC(=S)Nc1cc(OC)c(NC(=O)c2ccco2)cc1OC | -6.2 | 73.3* | -8.7 | -2.7
Cc1c(C(=O)NCc2ccccn2)sc2nc(-c3ccc(F)cc3)cn12 | 1.7 | -18.6 | -2.9 | 1.2
Cc1ccc(C2C=C(c3ccccc3)Nc3nc(N4C(=O)CCC4=O)nn32)cc1 (stereo not given) | 80.6* | -0.6 | 4.9 | -1.4
CCCN1C(=O)/C(=C/c2ccc(N3CCOCC3)cc2)NC1=S | 171.1* | -247.4 | -16.9 | -3.3
COc1ccc(-c2sc3ccccc3c2-c2ccc(OCCN3CCCCC3)cc2)cc1 | 7.7 | 61.7* | 3.0 | -1.0
FC(F)(F)c1nnc2sc(-c3ccncc3)nn12 | 0.7 | -0.7 | 5.7 | 1.3
CCCNC(=O)Cn1c(=O)/c(=C\c2ccc(-c3cccc([N+](=O)[O-])c3)o2)s/c1=C\C(=O)C(C)(C)C | 57.2* | -121.2 | -8.0 | 1.1
CCOC(=O)C1=NN(c2ccccc2)C2=NC(C)=C(C(=O)OC)C(c3cccs3)N12 (stereo not given) | 1.6 | 75.4* | 2.5 | 1.3
CCN(CC)c1ccc2c(-c3ccc(S(=O)(=O)O)cc3S(=O)(=O)[O-])c3ccc(=[N+](CC)CC)cc-3oc2c1 | 55.2* | -32.6 | . | .
Cc1ccc(Cn2nnc(C(=O)Nc3cccc(C)c3C)c2N)cc1 | 104.6* | -102.8 | 2.3 | 1.3
O=c1[nH]c2ccccc2nc1/C=C/c1ccccc1 | -0.5 | -2.2 | 6.9 | 0.3
Cc1cc(O)ccc1C1(c2ccc(O)cc2C)OC(=O)c2ccccc21 | 0.7 | -30.6 | -6.3 | -6.5
CN(Cc1cccc(Cl)c1)C(=O)C1CCC(=O)N(C2CC2)C1 (stereo not given) | 0.0 | 80.6* | -8.4 | -10.7
Cn1cccc1C1C=C(c2ccc(C(C)(C)C)cc2)Nc2ncnn21 (stereo not given) | 12.3 | -29.4 | -1.8 | -5.0
Fc1ccc(C2=CC(c3ccc(Br)o3)n3ncnc3N2)cc1 (stereo not given) | 192.4* | -150.8 | . | .
O/C(=C\c1nc2ccccc2[nH]1)c1cccs1 | 20.8 | -14.7 | 6.2 | 4.1
O=C1c2ccccc2-c2nnc(-c3ccc(O)cc3)cc21 | -1.1 | 103.1* | 3.0 | 0.5
